Reference: ChEMBL document CHEMBL1811829, “Discovery of selective indole-based prostaglandin D₂ receptor antagonist” (Bioorg Med Chem, 2011)

Key:
Thromboxane A2 receptor = biological target: T1, Thromboxane A2 receptor (Homo sapiens, UniProt P21731); test: Displacement of [3H]-SQ29548 from human TP receptor expressed in CHO cells after 30 mins by liquid scintillation counting; assay type: cell-based
T1 sequence (P21731 whole entry): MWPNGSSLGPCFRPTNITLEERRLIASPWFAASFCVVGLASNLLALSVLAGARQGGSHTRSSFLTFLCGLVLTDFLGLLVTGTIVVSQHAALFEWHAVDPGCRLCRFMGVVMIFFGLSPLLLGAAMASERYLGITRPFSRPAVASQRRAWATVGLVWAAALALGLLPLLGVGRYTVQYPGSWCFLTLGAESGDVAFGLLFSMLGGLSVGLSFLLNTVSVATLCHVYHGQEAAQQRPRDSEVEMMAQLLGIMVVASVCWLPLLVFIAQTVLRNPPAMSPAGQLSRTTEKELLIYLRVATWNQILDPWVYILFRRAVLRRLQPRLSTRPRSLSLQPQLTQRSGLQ
Procedure, shortened: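 Membranes from CHO cells expressing hTP were incubated with 5.0 nM [³H]-SQ29548 and compounds at various concentrations. Buffer was 10 mM Tris–HCl pH 7.5 with 100 mM NaCl, for 30 min at room temperature. Samples were filtered on GF/B, washed with the same buffer, dried 60 min at 60 °C and scintillation counted. Nonspecific binding was set with excess unlabeled SQ29548.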

[1] = biological target: Prostaglandin E2 receptor EP4 subtype (Mus musculus, UniProt P32240); test: Displacement of [3H]-PGE2 from mouse EP4 receptor expressed in CHO cells after 60 mins by liquid scintillation counting; assay type: cell-based
Procedure, shortened: (§1)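 Membranes from CHO cells stably expressing mEP1, mEP2, mEP3a, mEP4 or mFP were used. The radioligand was 2.5 nM [³H]PGE₂ for EP receptors and 2.5 nM [³H]PGF2α for FP. Buffer was 10 mM KH₂PO₄–KOH pH 6.0 with 1 mM EDTA, 10 mM MgCl₂ and 100 mM NaCl. Incubation was at room temperature, 20 min for mEP1 and 60 min for the others. Samples were filtered on GF/B, washed with phosphate/NaCl pH 6.0, dried 60 min at 60 °C and scintillation counted.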

Cavia porcellus [2] = test: Inhibition of OVA-induced vascular permeability in guinea pig conjunctiva at 3 mg/kg, po administered 1 hr before antigen challenge measured after 30 mins; assay type: functional
Procedure, shortened: (§2)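 Male Hartley guinea pigs were sensitized i.p. with OVA (1 mg) plus inactivated Bordetella pertussis. Two weeks later they were challenged with topical OVA (1%, 20 µL/eye), followed at once by Evans blue (20 mg/kg iv). Compound was given orally 1 h before challenge. After 30 min, conjunctiva was removed and extracted in DMF at 37 °C. Dye was read at 620 nm against a standard curve.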

[3] = biological target: T2, Prostaglandin D2 receptor (Mus musculus, UniProt P70263); test: Antagonist activity at mouse DP receptor expressed in CHO cells assessed as inhibition of PGD2-induced cAMP accumulation after 10 mins by enzyme immunoassay in the presence of 0.1% BSA; assay type: functional, cell-based
T2 sequence (P70263 whole entry): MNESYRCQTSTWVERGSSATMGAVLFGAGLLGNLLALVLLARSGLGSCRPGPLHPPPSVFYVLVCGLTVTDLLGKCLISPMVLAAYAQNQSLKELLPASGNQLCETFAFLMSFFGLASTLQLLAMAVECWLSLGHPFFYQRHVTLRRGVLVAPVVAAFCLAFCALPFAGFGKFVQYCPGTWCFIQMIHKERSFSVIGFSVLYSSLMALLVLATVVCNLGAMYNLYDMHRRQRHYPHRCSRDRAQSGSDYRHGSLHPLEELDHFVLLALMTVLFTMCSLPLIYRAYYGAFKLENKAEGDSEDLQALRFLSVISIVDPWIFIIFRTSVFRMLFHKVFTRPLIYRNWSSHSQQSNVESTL
Procedure, shortened: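 CHO cells stably expressing mDP were seeded at 1 × 10⁵ cells/well and grown 2 days. They were preincubated about 10 min at 37 °C in MEM with Diclofenac, then given assay medium (MEM, 0.1% BSA, 1 mM IBMX, Diclofenac). Test compound at various concentrations plus 10 nM PGD₂ was added for 10 min at 37 °C. The reaction was stopped with ice-cold 10% TCA and TCA was extracted. cAMP was measured by EIA. IC50 came from cAMP relative to the PGD₂-only maximum.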

[4] = biological target: T2, Prostaglandin D2 receptor; test: Displacement of [3H]-PGD2 from mouse DP receptor expressed in CHO cells after 20 mins by liquid scintillation counting; assay type: cell-based
Procedure, shortened: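 Membranes from CHO cells stably expressing mDP were incubated with 2.5 nM [³H]PGD₂ and compounds at various concentrations. Buffer was 25 mM HEPES–NaOH pH 7.4 with 1 mM EDTA, 5 mM MgCl₂ and 10 mM MnCl₂, for 20 min at room temperature. Samples were filtered on GF/B and washed with Tris–HCl pH 7.4, NaCl, 0.01% BSA. Filters were dried 60 min at 60 °C and read by scintillation counting. Nonspecific binding was set with excess unlabeled PGD₂.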

Cavia porcellus [5] = test: Inhibition of OVA-induced vascular permeability in guinea pig conjunctiva at 1 mg/kg, po administered 1 hr before antigen challenge measured after 30 mins; assay type: functional; procedure, shortened: as §2
Prostacyclin receptor = Prostacyclin receptor (Homo sapiens, UniProt P43119); test: Displacement of [3H]-Iloprost from human IP receptor expressed in CHO cells after 30 mins by liquid scintillation counting; assay type: cell-based
Procedure, shortened: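 Membranes from CHO cells expressing hIP were incubated with 5.0 nM [³H]Iloprost and compounds at various concentrations. Buffer was 50 mM Tris–HCl pH 7.5 with 1 mM EDTA and 10 mM MgCl₂, for 30 min at room temperature. Samples were filtered on GF/B, washed with 10 mM Tris–HCl/100 mM NaCl pH 7.5, dried 60 min at 60 °C and scintillation counted.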

[6] = biological target: Prostaglandin F2-alpha receptor (Mus musculus, UniProt P43117); test: Displacement of [3H]-PGF2-alpha from mouse FP receptor expressed in CHO cells after 60 mins by liquid scintillation counting; assay type: cell-based; procedure, shortened: as §1
[7] = biological target: T3, Prostaglandin E2 receptor EP1 subtype (Mus musculus, UniProt P35375); test: Displacement of [3H]-PGE2 from mouse EP1 receptor expressed in CHO cells after 20 mins by liquid scintillation counting; assay type: cell-based; procedure, shortened: as §1
T3 sequence (P35375 whole entry): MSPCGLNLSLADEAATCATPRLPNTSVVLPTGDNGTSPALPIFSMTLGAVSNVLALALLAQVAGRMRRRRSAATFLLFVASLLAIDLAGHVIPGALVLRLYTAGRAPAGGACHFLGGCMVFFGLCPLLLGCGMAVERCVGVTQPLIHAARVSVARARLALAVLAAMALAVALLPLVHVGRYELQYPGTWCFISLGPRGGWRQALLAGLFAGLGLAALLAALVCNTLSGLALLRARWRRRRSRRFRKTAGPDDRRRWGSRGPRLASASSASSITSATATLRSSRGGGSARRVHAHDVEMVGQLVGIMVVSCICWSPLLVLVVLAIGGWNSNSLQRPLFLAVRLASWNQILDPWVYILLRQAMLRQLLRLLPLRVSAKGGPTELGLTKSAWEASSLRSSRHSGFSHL

[8] = biological target: Prostaglandin E2 receptor EP2 subtype (Mus musculus, UniProt Q62053); test: Displacement of [3H]-PGE2 from mouse EP2 receptor expressed in CHO cells after 60 mins by liquid scintillation counting; assay type: cell-based; procedure, shortened: as §1
[9] = biological target: T4, Prostaglandin E2 receptor EP3 subtype (Mus musculus, UniProt P30557); test: Displacement of [3H]-PGE2 from mouse EP3 receptor expressed in CHO cells after 60 mins by liquid scintillation counting; assay type: cell-based; procedure, shortened: as §1
T4 sequence (P30557 whole entry): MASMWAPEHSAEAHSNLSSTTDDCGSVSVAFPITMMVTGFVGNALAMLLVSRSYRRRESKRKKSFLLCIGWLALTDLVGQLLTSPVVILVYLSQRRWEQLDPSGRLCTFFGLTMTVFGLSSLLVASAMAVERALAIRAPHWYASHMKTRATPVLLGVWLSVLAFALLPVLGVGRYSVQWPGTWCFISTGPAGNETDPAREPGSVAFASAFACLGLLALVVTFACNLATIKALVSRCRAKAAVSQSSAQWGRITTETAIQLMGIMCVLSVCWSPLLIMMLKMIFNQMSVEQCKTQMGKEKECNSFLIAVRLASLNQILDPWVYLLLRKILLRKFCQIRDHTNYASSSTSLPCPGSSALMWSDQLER

Prostaglandin E2 receptor EP4 subtype, sequence (P32240 whole entry): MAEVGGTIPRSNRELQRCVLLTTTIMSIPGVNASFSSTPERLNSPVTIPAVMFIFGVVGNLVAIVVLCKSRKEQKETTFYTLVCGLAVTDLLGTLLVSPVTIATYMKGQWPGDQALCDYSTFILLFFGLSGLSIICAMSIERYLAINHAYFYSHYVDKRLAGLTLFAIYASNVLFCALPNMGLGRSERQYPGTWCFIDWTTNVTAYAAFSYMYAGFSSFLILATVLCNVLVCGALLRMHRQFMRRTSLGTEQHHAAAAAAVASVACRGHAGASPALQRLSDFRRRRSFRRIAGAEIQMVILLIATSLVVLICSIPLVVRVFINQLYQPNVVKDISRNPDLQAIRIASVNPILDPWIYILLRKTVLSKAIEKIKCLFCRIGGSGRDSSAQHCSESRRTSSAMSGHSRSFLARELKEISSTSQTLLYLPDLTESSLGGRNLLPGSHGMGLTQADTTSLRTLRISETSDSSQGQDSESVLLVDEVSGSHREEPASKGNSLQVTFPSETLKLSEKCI
Prostacyclin receptor, sequence (P43119 whole entry): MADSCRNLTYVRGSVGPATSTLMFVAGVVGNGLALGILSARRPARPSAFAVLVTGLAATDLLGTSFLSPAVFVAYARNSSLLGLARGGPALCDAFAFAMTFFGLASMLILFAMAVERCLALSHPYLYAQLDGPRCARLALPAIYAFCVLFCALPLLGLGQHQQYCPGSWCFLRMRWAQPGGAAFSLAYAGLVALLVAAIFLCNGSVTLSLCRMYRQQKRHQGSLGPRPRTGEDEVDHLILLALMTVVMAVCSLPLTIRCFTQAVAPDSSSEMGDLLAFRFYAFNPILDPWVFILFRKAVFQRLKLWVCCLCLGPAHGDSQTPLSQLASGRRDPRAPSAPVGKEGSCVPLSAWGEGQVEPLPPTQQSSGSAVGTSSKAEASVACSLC
Prostaglandin E2 receptor EP2 subtype, sequence (Q62053 whole entry): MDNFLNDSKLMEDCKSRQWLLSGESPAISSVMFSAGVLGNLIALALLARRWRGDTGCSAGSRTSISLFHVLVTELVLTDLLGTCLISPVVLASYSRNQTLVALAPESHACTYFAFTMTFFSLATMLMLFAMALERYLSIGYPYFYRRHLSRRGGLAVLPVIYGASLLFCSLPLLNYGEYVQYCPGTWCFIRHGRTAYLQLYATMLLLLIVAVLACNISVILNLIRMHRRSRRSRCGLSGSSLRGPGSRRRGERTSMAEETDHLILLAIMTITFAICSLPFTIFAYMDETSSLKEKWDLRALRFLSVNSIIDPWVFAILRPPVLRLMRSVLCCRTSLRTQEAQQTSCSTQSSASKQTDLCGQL
Prostaglandin F2-alpha receptor, sequence (P43117 whole entry): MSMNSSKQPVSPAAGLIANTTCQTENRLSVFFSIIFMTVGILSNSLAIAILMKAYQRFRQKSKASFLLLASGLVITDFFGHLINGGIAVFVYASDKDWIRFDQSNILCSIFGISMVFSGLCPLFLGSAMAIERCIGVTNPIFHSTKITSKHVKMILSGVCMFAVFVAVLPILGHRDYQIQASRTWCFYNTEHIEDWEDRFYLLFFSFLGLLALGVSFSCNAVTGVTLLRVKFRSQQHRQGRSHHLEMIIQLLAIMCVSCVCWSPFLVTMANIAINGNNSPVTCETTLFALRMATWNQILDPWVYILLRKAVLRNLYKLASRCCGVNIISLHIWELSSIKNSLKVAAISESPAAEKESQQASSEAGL

SMILES: Cc1cc2c(CC(=O)O)cccc2n1C(=O)c1ccc(OC[C@@H]2CN(C)c3ccccc3O2)cc1
- Ki (Thromboxane A2 receptor): 260 nM
- Ki [1]: > 10000 nM
- inhibition in vivo at 3 mg/kg (Cavia porcellus [2]): 41%
- IC50 [3]: 2.4 nM
- Ki [4]: 16 nM
- inhibition in vivo at 1 mg/kg (Cavia porcellus [5]): 23%
- Ki (Prostacyclin receptor): 37 nM
- Ki [6]: 3100 nM

SMILES: Cc1cc(OC[C@@H]2CN(C)c3ccccc3O2)ccc1C(=O)n1c(C)c(CC(=O)O)c2ccccc21
- IC50 (Thromboxane A2 receptor): > 10000 nM
- Ki [1]: > 10000 nM
- inhibition in vivo at 3 mg/kg (Cavia porcellus [2]): 29%
- IC50 [3]: 1.1 nM
- Ki [4]: 3.5 nM
- Ki [7]: 2900 nM
- Ki (Prostacyclin receptor): 130 nM
- Ki [8]: 500 nM
- Ki [9]: 3600 nM
- Ki [6]: 2600 nM

SMILES: Cc1c(CC(=O)O)c2cc(F)ccc2n1C(=O)c1ccc(OC[C@@H]2CN(C)c3ccccc3O2)cc1Cl
- IC50 (Thromboxane A2 receptor): > 10000 nM
- Ki [1]: 4100 nM
- inhibition in vivo at 3 mg/kg (Cavia porcellus [2]): 52%
- IC50 [3]: 1.6 nM
- Ki [4]: 5.2 nM
- Ki [7]: > 10000 nM
- Ki (Prostacyclin receptor): 200 nM
- Ki [8]: 370 nM
- Ki [9]: 3200 nM
- Ki [6]: 1200 nM

SMILES: CCN1c2ccccc2C[C@@H]1COc1ccc(C(=O)n2c(C)c(CC(=O)O)c3ccccc32)c(C)c1
- IC50 (Thromboxane A2 receptor): 7600 nM
- Ki [1]: 1600 nM
- IC50 [3]: 2.2 nM
- Ki [4]: 4.8 nM
- Ki [7]: > 10000 nM
- inhibition in vivo at 1 mg/kg (Cavia porcellus [5]): 42%
- Ki (Prostacyclin receptor): 2200 nM
- Ki [8]: 2700 nM
- Ki [9]: 2800 nM
- Ki [6]: 1400 nM

SMILES: Cc1c(CC(=O)O)c2ccccc2n1C(=O)c1ccc(OC[C@@H]2CN(C)c3ccccc3O2)cc1Cl
- Ki [1]: > 10000 nM
- inhibition in vivo at 3 mg/kg (Cavia porcellus [2]): 48%
- IC50 [3]: 2.2 nM
- Ki [4]: 4.4 nM
- Ki [7]: > 10000 nM
- Ki (Prostacyclin receptor): 92 nM
- Ki [8]: 600 nM
- Ki [9]: > 10000 nM
